Screening results (PubChem)
Hits are enriched below; roughly 27% of the tested compounds scored in any of these assays.
CYP2C9 activ: human CYP2C9 activators, primary screen, biochemical, luminescence; activation factor at 5 µM; Cytochrome P450 2C9 (Homo sapiens), P11712; 1.4% of 96,000 active; recombinant CYP2C9, luciferin-H conversion; active compounds read high; factor 1 = untreated enzyme, 0 = blocked;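 active = activation factor of 2 or more for CYP2C9 at a 5 µM dose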;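 note: 0 = sulfaphenazole-blocked wells and 1 = vehicle-only wells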
Target sequence (P11712 whole entry, looked up): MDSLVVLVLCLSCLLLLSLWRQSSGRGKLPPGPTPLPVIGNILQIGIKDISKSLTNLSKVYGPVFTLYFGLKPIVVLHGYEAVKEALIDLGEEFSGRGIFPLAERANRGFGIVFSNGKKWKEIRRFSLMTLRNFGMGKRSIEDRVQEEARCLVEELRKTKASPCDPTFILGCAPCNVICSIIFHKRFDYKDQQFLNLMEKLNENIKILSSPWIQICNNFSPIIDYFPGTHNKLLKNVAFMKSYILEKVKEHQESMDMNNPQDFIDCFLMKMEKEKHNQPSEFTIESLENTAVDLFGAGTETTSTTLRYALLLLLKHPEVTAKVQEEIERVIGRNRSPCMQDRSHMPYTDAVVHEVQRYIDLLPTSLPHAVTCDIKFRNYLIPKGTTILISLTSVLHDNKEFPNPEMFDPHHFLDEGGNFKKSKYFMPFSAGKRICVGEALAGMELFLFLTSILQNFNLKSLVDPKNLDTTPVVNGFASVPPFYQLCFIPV
HIV Rev-RRE inh: HIV-1 Rev-RRE binding inhibitors, primary screen, biochemical, FRET, protein-RNA interaction | P05866 | Rev peptide-RRE RNA binding | inhibition, % at 8 µM | 0.79% of 97,000 active | AID 704, 2007;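 active = inhibition above the screen-wide mean plus 3 SD, cut at about 35% in these data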;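 note: 0% = median DMSO wells and 100% = median Neomycin B control wells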
Target sequence (P05866 whole entry, looked up): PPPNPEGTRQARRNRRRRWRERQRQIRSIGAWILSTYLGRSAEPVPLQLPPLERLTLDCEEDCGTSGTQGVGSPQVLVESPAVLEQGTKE
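Test system: labelled RRE RNA duplex and labelled Rev peptide. Times: 5 min compound–RNA preincubation, then 15 min with peptide, 25 °C. Doses: single-dose 8 µM. Measured by: FRET, excitation 480 nm, emission 540 nm donor and 671 nm acceptor. Measure: % inhibition of FRET ratio versus controls.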
Cav32 inh: Cav3.2 calcium influx blockers – cell-based, Fluo-4 calcium fluorescence, FDSS, MLSMR library, primary screen | Cav3.2-expressing cells; active compounds read low | B-score at 10 µM | 4% of 100,000 active | AID 449739, 2010 | Voltage-dependent T-type calcium channel subunit alpha-1H (Homo sapiens), O95180;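 active = single-dose well whose peak fluorescence ratio is a statistical outlier from its plate by either plate-standardised score or position-corrected B-score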
CYP2C9 inh: blockers of cytochrome P450 2C9 activity – biochemical, luminescence, ADME assay, primary screen | P11712 | CYP2C9 Supersomes, luciferin-H conversion | inhibition, % at 5 µM | 20% of 96,000 active | AID 777, 2007;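 active = blocking of liver enzyme CYP2C9 beyond about 50% at 5 µM, limit read from the data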
CYP2C19 activ: human CYP2C19 activators, primary screen, biochemical, luminescence. activation factor at 5 µM. 96,000 tested, under 10 active. AID 1025, 2008. Cytochrome P450 2C19 (Homo sapiens), P33261. recombinant CYP2C19, luciferin-H EGE luminescence; active compounds read high; 0 = fully inhibited enzyme, 1 = untreated enzyme;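 active = activation factor of at least 2 at 5 µM in the primary screen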;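 note: 0 = wells with 2.5 mM tranylcypromine and 1 = vehicle-only wells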
CYP2C19 inhib: blockers of cytochrome P450 2C19 activity – biochemical, luminescence, ADME assay, primary screen; CYP2C19 Supersomes, luciferin-H EGE luminescence, 30 min; inhibition, % at 5 µM; 21% of 96,000 active; AID 778, 2007;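 active = CYP2C19 inhibition above a set limit at 5 µM in the primary screen, cut at about 50% in these data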;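 note: plate controls were negative control wells for no effect and 2.5 mM tranylcypromine positive control for full effect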
Starred values were filed as active, the others as inactive; · = not tested or not shown.

SMILES	CYP2C9 activ	HIV Rev-RRE inh	Cav32 inh	CYP2C9 inh	CYP2C19 activ	CYP2C19 inhib
COCCCNC(=O)c1ccc(Cn2c(=O)c3ccccc3n(Cc3ccccc3C)c2=O)cc1	0.2	7	0.029	80*	0.2	78*
CCn1c(SCC(=O)Nc2ccc(N(C)C)cc2)nnc1-c1cccc(C)c1	0.1	1	0.15	86*	0.3	73*
COc1cccc(-n2c(C)nnc2SCC(=O)Nc2ccccc2N2CCOCC2)c1	0.2	5	·	77*	0.4	63*
COCCCNC(=O)c1ccc(Cn2c(=O)c3ccccc3n(Cc3ccccc3C#N)c2=O)cc1	0.4	-6	-0.07	59*	0.5	52*
O=S(=O)(Nc1ccc(N2CCOCC2)cc1)c1cccs1	0.5	3	-0.21	46	0.1	90*
COC(=O)c1cnn(C(=O)c2cc(OC)ccc2Br)c1N	2*	3	0.18	-102	0.8	19
CCOC(=O)C1CCN(C(c2cccc(OC)c2)c2sc3nc(C)nn3c2O)CC1 (configuration not stated)	0.8	·	-0.2	19	0.1	87*
O=C(O)C1CCCCC1C(=O)NCCc1cccc(Cl)c1 (configuration not stated)	0.7	2	1.8	26	0.7	30
Cn1c(N)c(S(=O)(=O)NCc2ccccc2)c(=O)n(C)c1=O	·	·	0.74	·	·	·
O=C(c1ccc(F)cc1)c1ccc(N2CCCC2)cc1	1	9	0.63	4	0.8	21
COC(=O)CCCNS(=O)(=O)c1ccc2ccccc2c1	·	3	0.39	·	·	·
Cc1ccc(C(=O)NCCSC(C)(C)C)cc1	0.6	2	1.2	45	0.3	68*
CSc1ccc(S(=O)(=O)NCc2ccccc2)cc1	1.1	0	-0.036	-13	0.3	67*
CCOC(=O)C1=C(c2ccccc2)N(C)C(=O)NC1c1ccc(OC(F)F)c(OC)c1 (configuration not stated)	0.2	8	-8.6*	83*	0.3	69*
CN(C)C(=O)CSc1nnc(CCN)o1	1.1	1	0.49	-9	1.1	-9
Nc1ccc2nc(CN3CCOCC3)[nH]c2c1	0.9	8	·	9	1	2
C/C=C/c1ccc(OCCCNC)c(OC)c1	0.9	9	0.36	12	0.9	9
Cc1ccc(S(=O)(=O)N2CCOCC2)cc1C(=O)NCc1cn2ccsc2n1	1	6	-0.2	-2	1	-2
Cc1ccc(-c2ccc(/C=N/NC(=O)CN3CCCC3)o2)cc1Cl	0.9	-1	0.78	11	0.8	22
COC(=O)Nc1sc2c(c1C(=O)NCc1ccco1)CCC2	0.7	1	1.8	34	0.9	10
CC1CCN(C(=O)CCc2ccc(S(=O)(=O)NC(C)C)cc2)CC1	0.5	3	-3	46	0.5	53*
C=CCn1c(CCNC(=O)c2cccs2)nnc1SCC(=O)Nc1cccc(F)c1	0.1	4	-0.8	90*	0.3	72*
CC1(C)CCC23CC[C@]4(C)C(OC2=O)(C3C1)[C@H]1O[C@H]1C1[C@@]2(C)CC[C@@H](O)C(C)(C)C2CC[C@]14C (some centres not stated)	·	·	-1.7	·	·	·
CC(=O)N1CCc2cc(S(=O)(=O)NC(CC(C)C)C(=O)Nc3ccc4c(c3)OCCO4)ccc21 (configuration not stated)	0.4	·	-0.041	59*	0.5	49
CC(C)C(c1nnnn1C1CCCC1)N1CCCc2ccccc21 (configuration not stated)	·	10	-3.9*	·	·	·
SMILES	CYP2C9 activ	HIV Rev-RRE inh	Cav32 inh	CYP2C9 inh	CYP2C19 activ	CYP2C19 inhib
CCOc1ccc(S(=O)(=O)NCCOC)cc1C	3*	4	0.25	-198	0.1	89*
OCCNc1ncnc2ccc(Br)cc12	1.1	12	-0.09	-6	1.1	-14
COc1ccc(NCc2nnc(SCC(=O)Nc3ccccc3OC)o2)cc1	1.1	1	1	-10	0.8	21
Cc1cccc(C(C)C)c1-n1nnnc1-c1ccccc1	0.2	8	-3.2	82*	0.3	70*
Cc1cnc(C(=O)Nc2ccccc2-c2ccc(C)o2)cn1	0.1	12	0.048	89*	1	-4
CCOC(=O)CNC(=O)c1cn(CC(C)C)c(=O)c2cc(OC)c(OC)cc12	·	0	1	·	·	·
COC(=O)c1ccccc1NC(=O)CSc1nc2c(c(=O)n(C)c(=O)n2C)n1C	·	4	·	·	·	·
CC(CC1C(C#N)=C(N)OC2=C1C(=O)CCC2)c1ccccc1 (configuration not stated)	0.1	4	2.2	88*	0.1	93*
CCn1c2ccccc2c2nc3cc(S(=O)(=O)N4CCOCC4)ccc3nc21	0.2	9	·	85*	0.8	22
CCn1ncc(C2=NOC(C(=O)Nc3ccc4c(c3)OCO4)C2)c1C (configuration not stated)	0.7	·	0.61	28	0.4	56*
CCCCNC(=O)COC(=O)c1cc2c(C)nn(-c3ccccc3)c2s1	0.2	·	-3.1	78*	0.5	51*
CC(=O)O[C@H]1CC[C@H]2[C@@H]3CCc4cc(O)ccc4[C@H]3CC[C@]12C	·	·	1.3	·	·	·
CC(C)(C)c1cc(NC(=O)COc2ccc(Br)cc2)n(-c2ccccc2)n1	1.1	10	-3	-8	0.6	36
O=C(Nc1ccc2c(c1)OCCO2)C1CCN(C(=O)c2ccc(F)cc2)CC1	0.8	-4	0.58	23	0.8	19
O=C(O)CC1NC(=S)N(c2ccccc2)C1=O (configuration not stated)	1.1	4	0.022	-13	1.1	-7
COC(=O)c1ccc(C(=O)OC)c(NC(=O)N2c3ccccc3Sc3ccccc32)c1	0.5	15	-3.1	51*	0.9	12
CCN1CC=C2C(C#N)=C(N)C(C#N)(C#N)[C@H](c3cccc(OC)c3OC)[C@H]2C1	0.9	65*	-0.76	14	0.6	44
Cc1[nH]n(-c2ccccc2)c(=O)c1/C=N/Nc1nncc(-c2ccccc2)n1	0.2	-4	-1.6	82*	0.4	59*
